Source: ChEMBL document CHEMBL1914304 (J Med Chem, 2011)

Assays:
[1] = target: Voltage-dependent T-type calcium channel subunit alpha-1H (Homo sapiens) (UniProt O95180); assay: Inhibition of Cav3.2 at 10 uM after 5 mins by patch clamp assay
Method in brief: (§1)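 Fixed-concentration screen across a panel of 12 cloned cardiac ion channels. The compound was tested at 10 µM for 5 min exposure at room temperature by automated parallel patch clamp, in two cells (n ≥ 2) per channel. Values are mean percent inhibition of channel current.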

[2] = target: T1, Potassium/sodium hyperpolarization-activated cyclic nucleotide-gated channel 2 (Homo sapiens) (UniProt Q9UL51); assay: Inhibition of HCN2 at 10 uM after 5 mins by patch clamp assay
T1 sequence (whole entry): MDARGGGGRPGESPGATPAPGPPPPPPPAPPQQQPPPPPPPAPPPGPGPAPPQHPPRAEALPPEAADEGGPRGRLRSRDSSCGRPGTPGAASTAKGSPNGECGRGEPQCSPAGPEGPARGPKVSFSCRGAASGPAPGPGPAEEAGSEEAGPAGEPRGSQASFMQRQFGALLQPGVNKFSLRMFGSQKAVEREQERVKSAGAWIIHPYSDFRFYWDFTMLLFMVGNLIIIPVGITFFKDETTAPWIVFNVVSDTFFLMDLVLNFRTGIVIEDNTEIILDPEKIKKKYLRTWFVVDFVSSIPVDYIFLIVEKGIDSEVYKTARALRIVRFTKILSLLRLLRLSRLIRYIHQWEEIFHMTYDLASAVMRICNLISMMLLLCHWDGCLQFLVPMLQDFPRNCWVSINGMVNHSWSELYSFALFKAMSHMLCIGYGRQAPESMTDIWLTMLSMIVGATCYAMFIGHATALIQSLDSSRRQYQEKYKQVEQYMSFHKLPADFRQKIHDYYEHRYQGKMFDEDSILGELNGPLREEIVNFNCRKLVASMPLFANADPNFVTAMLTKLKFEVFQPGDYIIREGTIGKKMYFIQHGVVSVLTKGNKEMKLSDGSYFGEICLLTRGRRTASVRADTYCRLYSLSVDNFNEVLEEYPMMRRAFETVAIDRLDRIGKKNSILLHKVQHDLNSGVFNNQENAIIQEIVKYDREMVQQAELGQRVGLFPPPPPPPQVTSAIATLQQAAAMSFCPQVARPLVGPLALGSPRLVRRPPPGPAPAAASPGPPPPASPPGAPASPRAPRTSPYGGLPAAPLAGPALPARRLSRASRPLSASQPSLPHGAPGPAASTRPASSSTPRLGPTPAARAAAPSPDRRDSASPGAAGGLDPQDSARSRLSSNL
Method in brief: (§2)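 Cardiac ion channel panel run by a contract lab on an automated parallel patch-clamp system at room temperature. Each of 12 cardiac channels was tested with 10 µM compound for 5 min exposure, in two cells per channel (n ≥ 2). Values are reported as mean % inhibition.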

[3] = target: Sulfonylurea receptor 2, Kir6.2 (Homo sapiens) (UniProt Q14654+O60706); assay: Inhibition of Kir6.2/SUR2A at 10 uM after 5 mins by patch clamp assay; method in brief: as §1
[4] = Inhibition of KvLQT/minK at 10 uM after 5 mins by patch clamp assay; method in brief: as §1
Kir2.1 = target: T2, Kir2.1 (Homo sapiens, UniProt P63252); assay: Inhibition of Kir2.1 at 10 uM after 5 mins by patch clamp assay; method in brief: as §2
T2 sequence (P63252 whole entry): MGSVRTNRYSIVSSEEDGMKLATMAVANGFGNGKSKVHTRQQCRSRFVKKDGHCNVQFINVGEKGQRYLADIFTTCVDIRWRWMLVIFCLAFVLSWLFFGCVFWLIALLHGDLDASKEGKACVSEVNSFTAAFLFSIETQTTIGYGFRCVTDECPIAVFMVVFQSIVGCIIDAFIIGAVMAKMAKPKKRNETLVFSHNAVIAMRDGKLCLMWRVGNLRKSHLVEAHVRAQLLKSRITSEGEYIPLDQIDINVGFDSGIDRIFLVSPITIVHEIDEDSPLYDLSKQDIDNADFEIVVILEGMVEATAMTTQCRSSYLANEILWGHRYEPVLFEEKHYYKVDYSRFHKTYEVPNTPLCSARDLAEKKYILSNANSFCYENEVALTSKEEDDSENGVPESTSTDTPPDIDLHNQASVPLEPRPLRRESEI

Sequence of Voltage-dependent T-type calcium channel subunit alpha-1H (Homo sapiens) (O95180 whole entry): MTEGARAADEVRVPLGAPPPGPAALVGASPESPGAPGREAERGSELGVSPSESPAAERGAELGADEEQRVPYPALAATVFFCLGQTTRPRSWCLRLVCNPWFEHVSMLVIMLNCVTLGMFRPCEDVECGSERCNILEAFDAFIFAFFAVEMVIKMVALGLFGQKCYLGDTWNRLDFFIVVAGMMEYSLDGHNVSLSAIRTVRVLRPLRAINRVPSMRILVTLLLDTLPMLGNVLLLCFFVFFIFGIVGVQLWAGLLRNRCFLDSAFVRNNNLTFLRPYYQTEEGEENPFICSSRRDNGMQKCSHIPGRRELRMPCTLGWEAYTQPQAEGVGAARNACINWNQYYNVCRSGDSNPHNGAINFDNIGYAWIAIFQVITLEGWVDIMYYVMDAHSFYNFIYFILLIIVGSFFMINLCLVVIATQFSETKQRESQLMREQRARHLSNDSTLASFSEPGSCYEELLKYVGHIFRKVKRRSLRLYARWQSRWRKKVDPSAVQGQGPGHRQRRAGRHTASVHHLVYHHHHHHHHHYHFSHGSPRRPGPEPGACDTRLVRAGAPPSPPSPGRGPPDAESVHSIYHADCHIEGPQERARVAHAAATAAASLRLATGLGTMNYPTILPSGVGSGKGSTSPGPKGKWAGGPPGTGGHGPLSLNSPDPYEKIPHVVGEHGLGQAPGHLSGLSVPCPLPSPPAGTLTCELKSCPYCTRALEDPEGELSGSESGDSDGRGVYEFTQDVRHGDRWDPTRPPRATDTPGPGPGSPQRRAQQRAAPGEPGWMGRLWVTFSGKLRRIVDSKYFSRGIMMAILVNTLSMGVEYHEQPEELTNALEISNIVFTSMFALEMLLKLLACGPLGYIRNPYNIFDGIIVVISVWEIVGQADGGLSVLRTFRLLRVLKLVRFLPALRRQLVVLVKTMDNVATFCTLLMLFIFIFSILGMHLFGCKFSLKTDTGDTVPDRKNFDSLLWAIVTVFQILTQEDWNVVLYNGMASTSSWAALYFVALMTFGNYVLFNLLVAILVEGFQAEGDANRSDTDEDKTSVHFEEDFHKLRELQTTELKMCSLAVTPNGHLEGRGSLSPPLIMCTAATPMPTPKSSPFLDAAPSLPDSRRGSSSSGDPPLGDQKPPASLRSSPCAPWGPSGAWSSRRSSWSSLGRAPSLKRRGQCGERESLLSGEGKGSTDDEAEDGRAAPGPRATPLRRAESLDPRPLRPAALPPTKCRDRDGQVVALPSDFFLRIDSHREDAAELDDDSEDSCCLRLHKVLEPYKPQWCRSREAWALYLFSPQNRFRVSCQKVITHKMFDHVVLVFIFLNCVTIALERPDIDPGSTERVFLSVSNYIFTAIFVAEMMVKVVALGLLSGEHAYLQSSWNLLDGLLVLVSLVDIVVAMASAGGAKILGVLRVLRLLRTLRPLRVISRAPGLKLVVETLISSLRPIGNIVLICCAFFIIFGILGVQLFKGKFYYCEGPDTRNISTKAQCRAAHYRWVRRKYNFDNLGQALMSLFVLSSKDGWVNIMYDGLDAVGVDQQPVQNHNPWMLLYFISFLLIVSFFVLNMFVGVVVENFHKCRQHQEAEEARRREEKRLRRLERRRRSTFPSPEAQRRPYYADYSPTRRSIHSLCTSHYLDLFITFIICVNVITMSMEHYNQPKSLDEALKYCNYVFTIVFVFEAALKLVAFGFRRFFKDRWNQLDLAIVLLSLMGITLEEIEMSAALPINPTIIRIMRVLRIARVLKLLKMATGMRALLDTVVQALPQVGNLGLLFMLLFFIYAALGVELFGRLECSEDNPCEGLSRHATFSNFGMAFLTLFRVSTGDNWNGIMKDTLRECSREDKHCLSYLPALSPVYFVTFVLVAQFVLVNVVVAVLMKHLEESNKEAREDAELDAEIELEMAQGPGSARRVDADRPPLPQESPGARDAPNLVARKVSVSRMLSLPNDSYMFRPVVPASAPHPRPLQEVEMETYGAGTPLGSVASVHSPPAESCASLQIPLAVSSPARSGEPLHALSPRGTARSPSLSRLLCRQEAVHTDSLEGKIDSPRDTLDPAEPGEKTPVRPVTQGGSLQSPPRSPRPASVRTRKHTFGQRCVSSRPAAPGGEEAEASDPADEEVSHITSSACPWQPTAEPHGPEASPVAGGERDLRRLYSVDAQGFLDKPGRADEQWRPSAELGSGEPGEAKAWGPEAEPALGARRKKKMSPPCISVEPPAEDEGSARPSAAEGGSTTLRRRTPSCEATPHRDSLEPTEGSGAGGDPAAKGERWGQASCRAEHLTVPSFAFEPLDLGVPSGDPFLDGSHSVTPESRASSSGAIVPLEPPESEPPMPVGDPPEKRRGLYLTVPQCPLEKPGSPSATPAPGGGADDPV

## CCCNCC(O)COc1ccccc1C(=O)CCc1ccccc1 (racemic) [PROPAFENONE]
[1]
  inhibition: 60.2%
[2]
  inhibition: 47.8%
[3]
  inhibition: 89.6%
[4]
  inhibition: 33%
Kir2.1
  inhibition at 5 min, 10 µM: 0.2%
